# From ChEMBL document CHEMBL4339227, “Stereoselective Synthesis of C-2 Alkylated Trihydroxypiperidines: Novel Pharmacological Chaperones for Gaucher Disease” (ACS Med Chem Lett, 2019)
# Active and inactive are the calls of the source. No cut-off for these calls is given here.
# Key:
# Homo sapiens [1] = species: Homo sapiens; test: Chaperone activity at GCase N370/RecNcil mutant in human fibroblasts derived from Gaucher patient assessed as increase in GCase activity at 50 uM incubated for 4 days using 4-methylumbelliferyl-beta-D-glucoside substrate by spectrophotometry relative to untreated control
# [2] = Inhibition of GCase in human leukocytes extracts using 4-methylumbelliferyl-beta-D-glucoside substrate incubated for 1 hr by spectrophotometry; format: cell-based
# Procedure, shortened: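 Human leukocyte homogenates were used as the GCase source. IC50 was derived from GCase activity measured across a range of inhibitor concentrations.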
# Homo sapiens [3] = species: Homo sapiens; test: Chaperone activity at GCase N370/RecNcil mutant in human fibroblasts derived from Gaucher patient assessed as increase in GCase activity at 10 nM incubated for 4 days using 4-methylumbelliferyl-beta-D-glucoside substrate by spectrophotometry relative to untreated control
# Homo sapiens [4] = species: Homo sapiens; test: Chaperone activity at GCase N370/RecNcil mutant in human fibroblasts derived from Gaucher patient assessed as increase in GCase activity at 10 uM incubated for 4 days using 4-methylumbelliferyl-beta-D-glucoside substrate by spectrophotometry relative to untreated control
# Homo sapiens [5] = species: Homo sapiens; test: Inhibition of GCase in human leukocytes extracts at 1 mM using 4-methylumbelliferyl-beta-D-glucoside substrate incubated for 1 hr by spectrophotometry relative to untreated control; format: cell-based
# Procedure, shortened: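 Human leukocyte homogenates were used as the GCase source. Enzyme activity was measured with the test compound at 1 mM, and the result was expressed as percent inhibition.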
# [6] = Competitive inhibition of GCase in human leukocytes extracts using 4-methylumbelliferyl-beta-D-glucoside substrate incubated for 1 hr by spectrophotometry; format: cell-based
# Homo sapiens [7] = species: Homo sapiens; test: Chaperone activity at GCase L444P GBA gene mutant mutant in human fibroblasts derived from Gaucher patient assessed as increase in GCase activity at 100 uM incubated for 4 days using 4-methylumbelliferyl-beta-D-glucoside substrate by spectrophotometry relative to untreated control
# Homo sapiens [8] = species: Homo sapiens; test: Chaperone activity at GCase N370/RecNcil mutant in human fibroblasts derived from Gaucher patient assessed as increase in GCase activity at 50 nM incubated for 4 days using 4-methylumbelliferyl-beta-D-glucoside substrate by spectrophotometry relative to untreated control
# Homo sapiens [9] = species: Homo sapiens; test: Chaperone activity at GCase N370/RecNcil mutant in human fibroblasts derived from Gaucher patient assessed as increase in GCase activity at 1 uM incubated for 4 days using 4-methylumbelliferyl-beta-D-glucoside substrate by spectrophotometry relative to untreated control
# Homo sapiens [10] = species: Homo sapiens; test: Chaperone activity at GCase N370/RecNcil mutant in human fibroblasts derived from Gaucher patient assessed as increase in GCase activity at 100 uM relative to untreated control
# Homo sapiens [11] = species: Homo sapiens; test: Chaperone activity at GCase N370/RecNcil mutant in human fibroblasts derived from Gaucher patient assessed as increase in GCase activity at 100 uM incubated for 4 days using 4-methylumbelliferyl-beta-D-glucoside substrate by spectrophotometry relative to untreated control
# Homo sapiens [12] = species: Homo sapiens; test: Chaperone activity at GCase N370/RecNcil mutant in human fibroblasts derived from Gaucher patient assessed as increase in GCase activity incubated for 4 days using 4-methylumbelliferyl-beta-D-glucoside substrate by spectrophotometry relative to untreated control
IC50 [2],inhibition (Homo sapiens [5]),SMILES,further results
29.3 µM,100%,CCCCCCCC[C@H]1NC[C@@H](O)[C@@H](O)[C@@H]1O,fold change (FC) (Homo sapiens [1]): 1.9; fold change (FC) (Homo sapiens [3]): 1.4; fold change (FC) (Homo sapiens [4]): 1.6; Ki [6]: 18.5 µM; fold change (FC) (Homo sapiens [7]): 1.8
100 µM,96%,CCCCCCCCCCC[C@@H]1NC[C@@H](O)[C@@H](O)[C@@H]1O,fold change (FC) (Homo sapiens [8]): 1.3
1.5 µM,95%,CCCCCCCCCCCC[C@H]1NC[C@@H](O)[C@@H](O)[C@@H]1O,Ki [6]: 3.6 µM; fold change (FC) (Homo sapiens [9]): 1.4
9 µM,98%,CCCCCCCCCCCCC[C@H]1NC[C@@H](O)[C@@H](O)[C@@H]1O,–
23.3 µM,91%,CCCCCCCCCCCC[C@@H]1NC[C@@H](O)[C@@H](O)[C@@H]1O,fold change (FC) (Homo sapiens [9]): 1.4
> 1000 µM,50%,CCCCCCCC[C@H]1[C@@H](O)[C@H](O)[C@H](O)CN1C,–
93.5 µM,80%,CCCCCCCC[C@@H]1NC[C@@H](O)[C@@H](O)[C@@H]1O,fold change (FC) (Homo sapiens [3]): 1.3
30 µM,98%,CCCCCCCCN1C[C@@H](O)C(O)[C@H](O)C1,fold change (FC) (Homo sapiens [10]): 1.25; fold change (FC) (Homo sapiens [11]): 1.26
160 µM,88%,CCCCCCCCCCCCC[C@@H]1NC[C@@H](O)[C@@H](O)[C@@H]1O,Activity (Homo sapiens [12]): inactive
7 µM,100%,CCCCCCCCCCC[C@H]1NC[C@@H](O)[C@@H](O)[C@@H]1O,fold change (FC) (Homo sapiens [8]): 1.2
